# Assay results taken from ChEMBL document CHEMBL1153775, “Synthesis, structure elucidation and antitumour activity of N-substituted amides of 3-(3-ethylthio-1,2,4-triazol-5-yl)propenoic acid” (Eur J Med Chem, 2009).
# How the values were obtained:
# A549 [1] = test: Cytotoxicity against human A549 cells assessed as growth inhibition at 0.16 mM after 72 hrs by spectrophotometer using BrdU labeling; type: functional; conditions: A549, 72 h, read-out: GI
# A549 [2] = test: Cytotoxicity against human A549 cells assessed as growth inhibition at 0.32 mM after 24 hrs by spectrophotometer using BrdU labeling; type: functional; conditions: A549, 24 h, read-out: GI
# A549 [3] = test: Cytotoxicity against human A549 cells assessed as growth inhibition at 0.16 mM after 48 hrs by spectrophotometer using BrdU labeling; type: functional; conditions: A549, 48 h, read-out: GI
# [4] = Cytotoxicity against human HSF cells assessed as growth inhibition at 0.32 mM after 48 hrs by spectrophotometer using BrdU labeling; type: cell-based; conditions: read-out: GI
# T47D [5] = test: Cytotoxicity against human T47D cells assessed as growth inhibition at 0.16 mM after 24 hrs by spectrophotometer using BrdU labeling; type: functional; conditions: read-out: GI
# [6] = Cytotoxicity against human HSF cells assessed as growth inhibition at 0.32 mM after 24 hrs by spectrophotometer using BrdU labeling; type: cell-based; conditions: read-out: GI
# A549 [7] = test: Cytotoxicity against human A549 cells assessed as growth inhibition at 0.03 mM after 72 hrs by spectrophotometer using BrdU labeling; type: functional; conditions: A549, 72 h, read-out: GI
# [8] = Cytotoxicity against human HSF cells assessed as growth inhibition at 0.16 mM after 24 hrs by spectrophotometer using BrdU labeling; type: cell-based; conditions: read-out: GI
# T47D [9] = test: Cytotoxicity against human T47D cells assessed as growth inhibition at 0.03 mM after 24 hrs by spectrophotometer using BrdU labeling; type: functional; conditions: read-out: GI
# [10] = Cytotoxicity against human HSF cells assessed as growth inhibition at 0.03 mM after 24 hrs by spectrophotometer using BrdU labeling; type: cell-based; conditions: read-out: GI
# A549 [11] = test: Cytotoxicity against human A549 cells assessed as growth inhibition at 0.03 mM after 48 hrs by spectrophotometer using BrdU labeling; type: functional; conditions: A549, 48 h, read-out: GI
# [12] = Cytotoxicity against human HSF cells assessed as growth inhibition at 0.16 mM after 72 hrs by spectrophotometer using BrdU labeling; type: cell-based; conditions: read-out: GI
# T47D [13] = test: Cytotoxicity against human T47D cells assessed as growth inhibition at 0.03 mM after 72 hrs by spectrophotometer using BrdU labeling; type: functional; conditions: read-out: GI
# T47D [14] = test: Cytotoxicity against human T47D cells assessed as growth inhibition at 0.16 mM after 72 hrs by spectrophotometer using BrdU labeling; type: functional; conditions: read-out: GI
# Method in brief: (§1)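 Human breast carcinoma T47D cells were plated at 10⁴ cells per mL on microtiter plates. Each compound was added at three doses, given as mM equivalents of three mass concentrations. Plates were incubated for 24, 48 or 72 h. The read-out was percent growth inhibition (GI).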
# [15] = Cytotoxicity against human HSF cells assessed as growth inhibition at 0.16 mM after 48 hrs by spectrophotometer using BrdU labeling; type: cell-based; conditions: read-out: GI
# [16] = Cytotoxicity against human HSF cells assessed as growth inhibition at 0.03 mM after 48 hrs by spectrophotometer using BrdU labeling; type: cell-based; conditions: read-out: GI
# A549 [17] = test: Cytotoxicity against human A549 cells assessed as growth inhibition at 0.03 mM after 24 hrs by spectrophotometer using BrdU labeling; type: functional; conditions: A549, 24 h, read-out: GI
# [18] = Cytotoxicity against human HSF cells assessed as growth inhibition at 0.03 mM after 72 hrs by spectrophotometer using BrdU labeling; type: cell-based; conditions: read-out: GI
# A549 [19] = test: Cytotoxicity against human A549 cells assessed as growth inhibition at 0.16 mM after 24 hrs by spectrophotometer using BrdU labeling; type: functional; conditions: A549, 24 h, read-out: GI
# A549 [20] = test: Cytotoxicity against human A549 cells assessed as growth inhibition at 0.32 mM after 48 hrs by spectrophotometer using BrdU labeling; type: functional; conditions: A549, 48 h, read-out: GI
# T47D [21] = test: Cytotoxicity against human T47D cells assessed as growth inhibition at 0.32 mM after 48 hrs by spectrophotometer using BrdU labeling; type: functional; conditions: read-out: GI; method in brief: as §1
# A549 [22] = test: Cytotoxicity against human A549 cells assessed as growth inhibition at 0.32 mM after 72 hrs by spectrophotometer using BrdU labeling; type: functional; conditions: A549, 72 h, read-out: GI
# [23] = Cytotoxicity against human HSF cells assessed as growth inhibition at 0.32 mM after 72 hrs by spectrophotometer using BrdU labeling; type: cell-based; conditions: read-out: GI
# T47D [24] = test: Cytotoxicity against human T47D cells assessed as growth inhibition at 0.16 mM after 48 hrs by spectrophotometer using BrdU labeling; type: functional; conditions: read-out: GI
# T47D [25] = test: Cytotoxicity against human T47D cells assessed as growth inhibition at 0.03 mM after 48 hrs by spectrophotometer using BrdU labeling; type: functional; conditions: read-out: GI
# T47D [26] = test: Cytotoxicity against human T47D cells assessed as growth inhibition at 0.32 mM after 24 hrs by spectrophotometer using BrdU labeling; type: functional; conditions: read-out: GI; method in brief: as §1
# T47D [27] = test: Cytotoxicity against human T47D cells assessed as growth inhibition at 0.32 mM after 72 hrs by spectrophotometer using BrdU labeling; type: functional; conditions: read-out: GI; method in brief: as §1
compound,measurement,setting,value
CCSc1n[nH]c(/C=C\C(=O)Nc2ccccc2Cl)n1,inhibition of growth at 160 µM,A549 [1],50%
same,inhibition of growth at 320 µM,A549 [2],50%
same,inhibition of growth at 160 µM,A549 [3],50%
same,"inhibition at 48 h, 320 µM",[4],50%
same,inhibition of growth at 160 µM,T47D [5],0%
same,"inhibition at 24 h, 320 µM",[6],25%
same,inhibition of growth at 30 µM,A549 [7],25%
same,"inhibition at 24 h, 160 µM",[8],0%
same,inhibition of growth at 30 µM,T47D [9],0%
same,"inhibition at 24 h, 30 µM",[10],0%
same,inhibition of growth at 30 µM,A549 [11],25%
same,"inhibition at 72 h, 160 µM",[12],0%
same,inhibition of growth at 30 µM,T47D [13],5%
same,inhibition of growth at 160 µM,T47D [14],50%
same,"inhibition at 48 h, 160 µM",[15],0%
same,"inhibition at 48 h, 30 µM",[16],0%
same,inhibition of growth at 30 µM,A549 [17],25%
same,"inhibition at 72 h, 30 µM",[18],5%
same,inhibition of growth at 160 µM,A549 [19],50%
same,inhibition of growth at 320 µM,A549 [20],50%
same,inhibition of growth at 320 µM,T47D [21],10%
same,inhibition of growth at 320 µM,A549 [22],75%
same,"inhibition at 72 h, 320 µM",[23],75%
same,inhibition of growth at 160 µM,T47D [24],10%
same,inhibition of growth at 30 µM,T47D [25],0%
same,inhibition of growth at 320 µM,T47D [26],0%
same,inhibition of growth at 320 µM,T47D [27],90%
